Source: publication PMC8906099 (Current Research in Parasitology & Vector-borne Diseases, 2021)
≈ marks a conversion by molar mass, not a printed value. Where two headings read alike, the source gives them in different places.

Legend:
[1] = system: trypomastigotes of T. cruzi (Sylvio X10/4 strain); test: Trypanocidal activity against trypomastigotes; type: cell-based; details: Trypanosoma cruzi, 72 h, read-out: IC50 ± SD, trypomastigotes
Outline: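 Sylvio X10/4 trypomastigotes were taken from amastigote culture supernatant and seeded at 1 × 10^6 per well. Test compound was added at 0.19–100 μM (0.1% DMSO), with benznidazole (0.019–10 μM) and DMSO controls. Incubation was 72 h at 37 °C, 5% CO2. Viability was read with resazurin (40 μM in PBS), fluorescence 530/630 nm. IC50 came from sigmoid dose–response fits.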

[2] = system: amastigotes of T. cruzi Brazil strain; test: Trypanocidal activity against intracellular amastigotes in C2C12 cells; type: cell-based; details: Trypanosoma cruzi, C2C12, 72 h, read-out: IC50 ± SD, amastigotes
Outline: (§1)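 Trypomastigotes from C2C12 co-culture (DMEM, 10% FBS, 25 mM HEPES, pH 7.2) were seeded with C2C12 cells at a 1:15 infection rate. Test compound (0.19–100 μM, 2-fold, 0.1% DMSO) was added at the start. After 72 h at 37 °C, 5% CO2, cells were stained with DAPI 2 h and imaged confocally. Amastigote and host nuclei were told apart by size. IC50 came from sigmoid fits of the infection ratio normalised to controls. Mean ± SD, three experiments in triplicate.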

[3] = system: amastigotes of T. cruzi CA-I/72 strain; test: as above; type: cell-based; details: Trypanosoma cruzi, C2C12, 72 h, read-out: IC50 ± SD, amastigotes
Outline: as §1

[4] = system: amastigotes of T. cruzi Sylvio X10/4 strain; test: as above; type: cell-based; details: Trypanosoma cruzi, C2C12, 72 h, read-out: IC50 ± SD, amastigotes
Outline: as §1

[5] = system: amastigotes of T. cruzi Sylvio X10/7 strain; test: as above; type: cell-based, Trypanosoma cruzi
Outline: as §1

[6] = system: intracellular amastigotes of T. cruzi CA-I/72 strain; test: Time-course study against intracellular amastigotes; type: cell-based; details: Trypanosoma cruzi
Outline: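 CA-I/72 trypomastigotes were incubated with C2C12 cells for 48 h to form intracellular amastigotes. Test compound was then added (0.19–100 μM, 2-fold, 0.1% DMSO), with benznidazole and DMSO controls. Incubation ran 8, 12, 24 or 48 h at 37 °C, 5% CO2. Growth inhibition was read by DAPI high-content imaging. IC50 came from sigmoid fits of the normalised infection ratio. Time trend was tested by linear regression and ANOVA.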

[7] = Time-course cytotoxicity in infected C2C12 cells; type: cell-based, murine; details: mouse
Outline: (§2)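 This uses the CA-I/72 time-course infection format: a 48 h pre-infection of C2C12 cells, then test compound at 0.19–100 μM for 8, 12, 24 or 48 h, with DAPI imaging. Host viability was the total host cell count divided by the mean count of 0.1% DMSO controls. CC50 came from sigmoid fits. SI = CC50/IC50 against amastigotes at the matching time.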

[8] = system: C2C12 cells infected with intracellular amastigotes of T. cruzi (CA-I/72 strain); test: Time-course cytotoxicity in infected C2C12 cells; type: cell-based, murine; details: infected C2C12 vs amastigotes CA-I/72, time-course
Outline: as §2

[9] = Cytotoxicity in infected C2C12 cells after 72 h; type: cell-based, murine; details: mouse
Outline: (§3)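 C2C12 cells were infected with trypomastigotes (1:15) together with test compound (0.19–100 μM, 0.1% DMSO) for 72 h at 37 °C, 5% CO2. Host nuclei were counted by DAPI high-content imaging. Viability was the cell count relative to the DMSO-control mean. CC50 came from sigmoid fits. SI = CC50/IC50 against intracellular amastigotes of the same strain at 72 h.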

[10] = Cytotoxicity in non-infected cells; type: cell-based, murine; details: mouse, non-infected C2C12 cells
Outline: (§4)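 Non-infected C2C12 cells (5 × 10^4 per well) were plated for 24 h. Test compound (0.19–100 μM, 2-fold, 0.1% DMSO) was then added for 72 h at 37 °C. Controls were untreated, DMSO 0.4% and Triton 15%. After a PBS wash, MTT (2 mg/ml) was added for 4 h, and absorbance was read at 450 nm (reference 620 nm). CC50 came from sigmoid fits. SI = CC50/IC50 against CA-I/72 amastigotes at 72 h.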

non-infected C2C12 cells = test: Cytotoxicity in non-infected cells; type: cell-based, murine; details: non-infected C2C12 CC50 / IC50 amastigotes CA-I/72 strain, 72 h
Outline: as §4

[11] = Cytotoxicity in non-infected cells; type: cell-based, monkey; details: monkey, non-infected LLC-MK2 cells
Outline: (§5)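 LLC-MK2 monkey kidney cells, grown in RPMI with 10% FBS at 37 °C and 5% CO2, were plated and after 24 h exposed to test compound (0.19–100 μM, 2-fold dilutions, 0.1% DMSO) for 72 h at 37 °C. Controls were untreated cells, 0.4% DMSO and 15% Triton. After a PBS wash, MTT (2 mg/ml) was added for 4 h, and absorbance read at 450/620 nm. SI is CC50 divided by the 72 h CA-I/72 intracellular amastigote IC50.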

[12] = system: non-infected LLC-MK2 cells; test: Cytotoxicity in non-infected cells; type: cell-based, monkey; details: non-infected LLC-MK2 CC50 / IC50 amastigotes CA-I/72 strain, 72 h
Outline: as §5

female BALB/c mice = test: Acute oral toxicity test in mice; type: in vivo; details: for DA/TA (dead animals/total animals) / Mortality / Signs of toxicity: 14 days
Outline: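 Six-week-old female BALB/c mice (25–30 g), five per group. Single oral dose of 300 or 1,000 mg/kg test compound in Tween 80/ethanol/water (7:3:90), with a vehicle group. Clinical signs (ataxia, tremor, salivation, ptosis, seizures and others) watched continuously for 1 h, periodically over 24 h, then daily to day 14. Mortality recorded.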

infected C2C12 cells = test: Cytotoxicity in infected C2C12 cells after 72 h; type: cell-based, murine; details: 72 h
Outline: as §3

[13] = system: several Streptococcus species; details: ref Vieira et al., 2018; cited from earlier work
[14] = Trypanosoma cruzi, C2C12, 72 h, read-out: IC50 ± SD, amastigotes, Sylvio X10/7 strain, 72 h incubation
[15] = read-out: IC50 over the incubation times evaluated
[16] = C2C12 cells infected with T. cruzi Brazil strain
[17] = C2C12 cells infected with T. cruzi CA-I/72 strain
[18] = C2C12 cells infected with T. cruzi Sylvio X10/4 strain
[19] = C2C12 cells infected with T. cruzi Sylvio X10/7 strain
[20] = infected C2C12, Sylvio X10/4 strain
[21] = infected C2C12, Sylvio X10/7 strain

Structure (SMILES) | IC50 [1] [µM] | IC50 [2] [µM] | IC50 [3] [µM] | IC50 [4] [µM] | IC50 [5, 14] [µM] | IC50 ([6]; 8 h, read-out: IC50 ± SD) [µM] | IC50 ([6]; 12 h, read-out: IC50 ± SD) [µM] | IC50 ([6]; 24 h, read-out: IC50 ± SD) [µM] | IC50 ([6]; 48 h, read-out: IC50 ± SD) [µM] | CC50 at 8 h [7] [µM] | CC50 at 12 h [7] [µM] | CC50 at 24 h [7] [µM] | CC50 at 48 h [7] [µM] | CC50 at 72 h [9, 16] [µM] | CC50 at 72 h [9, 17] [µM] | CC50 at 72 h [9, 18] [µM] | CC50 at 72 h [9, 19] [µM] | CC50 at 72 h [10] [µM] | SI (CC50/IC50) (non-infected C2C12 cells) | CC50 at 72 h [11] [µM] | other results
O=C(Cn1ccnc1[N+](=O)[O-])NCc1ccccc1 [BZ, benznidazole, reference compound] | 1.16 ± 0.04 | 1.28 ± 0.64 | 2.02 ± 0.12 | 4.12 ± 1.02 | 1.19 ± 0.25 | > 10 | 6.85 ± 1.56 | 5.97 ± 1.2 | 1.54 ± 0.36 | > 10 | 3.98 ± 0.31 | 3.48 ± 0.7 | 0.27 ± 0.07 | > 10 | > 10 | > 10 | > 10 | 37.9 ± 1.54 | 18.73 | 168 ± 2.98 | IC50 [6, 15]: 1.54 to 10 µM; SI (CC50/IC50) ([8]; 12 h): 0.58; SI (CC50/IC50) ([8]; 24 h): 0.58; SI (CC50/IC50) ([8]; 48 h): 0.17; SI (CC50/IC50) [12]: 82.92
COc1cc(/C=C/C(=O)CC(=O)/C=C/c2ccc(O)c(OC)c2)ccc1O [CUR, reference compound] | 9.89 ± 0.51 | 11.2 ± 1.05 | 2.71 ± 0.47 | 20 ± 2.61 | 11.6 ± 4.93 | > 100 | > 100 | 51.6 ± 1.26 | 2.25 ± 0.65 | 60.3 ± 1.54 | 9.95 ± 1.17 | 1.88 ± 0.17 | 0.47 ± 0.09 | 2.36 ± 1.24 | 6.71 ± 0.7 | 1.91 ± 0.02 | 3.37 ± 1.33 | 18 ± 0.42 |  | 32.5 ± 0.49 | Acute toxicity (general signs of toxicity or mortality) (female BALB/c mice; oral doses 300 and 1,000 mg/kg, 14-day period): no toxic effects; DA/TA (dead animals/total animals) (female BALB/c mice; single oral dose 300 mg/kg): 0/5; Mortality (female BALB/c mice; single oral dose 300 mg/kg): 0%; Signs of toxicity (female BALB/c mice; single oral dose 300 mg/kg): None; DA/TA (dead animals/total animals) (female BALB/c mice; single oral dose 1,000 mg/kg): 0/5; Mortality (female BALB/c mice; single oral dose 1,000 mg/kg): 0%; Signs of toxicity (female BALB/c mice; single oral dose 1,000 mg/kg): None
COc1ccc(/C=C/C(=O)/C=C/c2ccc(OC)cc2)cc1 [DBA 2, (1E,4E)-1,5-bis(4-methoxyphenyl)penta-1,4-dien-3-one] | 29.8 ± 2.12 | 51.6 ± 4.9 | 17.5 ± 1.06 | 46.6 ± 0.48 | 0.48 ± 0.02 | > 100 | > 100 | > 100 | > 100 | 40.7 ± 1.07 | 3.03 ± 0.79 | 0.33 ± 0.41 | 0.02 ± 0.03 | 5.15 ± 0.13 | 4.3 ± 1.22 | 2.54 ± 1.86 | 0.9 ± 1.2 | 35.5 ± 0.5 | 2.03 | 31.4 ± 1.2 | IC50 [6, 15]: > 100 µM; SI (CC50/IC50) (infected C2C12 cells; infected C2C12, Brazil strain): 0.10; SI (CC50/IC50) (infected C2C12 cells; infected C2C12, CA-I/72 strain): 0.24; SI (CC50/IC50) (infected C2C12 cells; [20]): 0.05; SI (CC50/IC50) (infected C2C12 cells; [21]): 1.87; SI (CC50/IC50) [12]: 1.79; MIC [13]: 100 µg/mL (≈ 340 µM)
COc1cc(OC)c(/C=C/C(=O)/C=C/c2c(OC)cc(OC)cc2OC)c(OC)c1 [DBA 4, (1E,4E)-1,5-bis-(2,4,6-trimethoxyphenyl)penta-1,4-dien-3-one] | > 100 | > 100 | 5.01 ± 1.14 | > 100 | 33.1 | > 100 | > 100 | > 100 | 34.5 ± 0.94 | > 100 | 60.4 ± 1.11 | 2.98 ± 0.24 | 0.66 ± 0.29 | 0.09 ± 0.11 | 0.6 ± 0.16 | 0.11 ± 0.1 | 0.37 ± 0.14 | 53.7 ± 1.26 | > 10 | 50.1 ± 7.92 | IC50 ([5]; read-out: IC50 ± SD, amastigotes, Sylvio X10/7 strain, 72 h incubation): 33.1 ± 2.05 µM; SI (CC50/IC50) ([8]; 48 h): 0.01; SI (CC50/IC50) (infected C2C12 cells; infected C2C12, CA-I/72 strain): 0.12; SI (CC50/IC50) (infected C2C12 cells; [21]): 0.01; SI (CC50/IC50) (non-infected C2C12 cells; listed as 4): 10.71; SI (CC50/IC50) [12]: ≥ 10; SI (CC50/IC50) ([12]; listed as 4): 10.00
O=C(/C=C/c1ccc(Cl)cc1)/C=C/c1ccc(Cl)cc1 [DBA 5, (1E,4E)-1,5-bis-(4-chlorophenyl)penta-1,4-dien-3-one] | 73.7 ± 2.08 | 6.37 ± 0.03 | 33.6 ± 1.39 | 56.9 ± 1.86 | 25.3 ± 1.34 | > 100 | > 100 | > 100 | > 100 | 93.29 ± 0.42 | 10.6 ± 1.26 | 0.3 ± 0.02 | 0.2 ± 0.01 | 12.4 ± 2.29 | 15.5 ± 1.25 | 11.8 ± 7.74 | 4.06 ± 2.31 | 38.3 ± 1.69 | 1.13 | 38.1 ± 1.81 | IC50 [6, 15]: > 100 µM; SI (CC50/IC50) (infected C2C12 cells; infected C2C12, CA-I/72 strain): 0.45; SI (CC50/IC50) (infected C2C12 cells; [20]): 0.20; SI (CC50/IC50) (infected C2C12 cells; [21]): 0.16; SI (CC50/IC50) [12]: 1.13; MIC [13]: 100 µg/mL (≈ 330 µM)
